Experimental data: ChEMBL document CHEMBL1149097, “Orally active antimalarials: hydrolytically stable derivatives of 10-trifluoromethyl anhydrodihydroartemisinin” (J Med Chem, 2004)
In brackets after ≈: the same amount, converted by molar mass.

Experiments:
Mus musculus [1] = test: In vivo antimalarial activity against Plasmodium berghei NK173 in mice (Mus musculus) by intraperitoneal route at a concentration of 35.5 uM/kg at day 4; type: functional
Summary of the method: (§1)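 Female CD1 mice (18-20 g) were infected with P. berghei NK 173 at (1-5) × 10^6 parasitized red cells, following the Peters test. Groups held 5-10 mice. Drug was given intraperitoneally at 35.5 µmol·kg⁻¹. Survival was followed to 20 days postinfection.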

Plasmodium falciparum [2] = test: In vitro inhibitory concentration against chloroquine-resistant Plasmodium falciparum FcB1; type: functional, organism-based
Summary of the method: (§2)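 [3H]hypoxanthine uptake assay on chloroquine-resistant P. falciparum FcB1 (Colombia) and W2 (Indochina) in continuous human erythrocyte culture. Ring-stage synchronized parasites at 0.5% parasitemia and 1% final hematocrit received serially diluted drug, with methanol or DMSO at no more than 0.1% final. Plates ran 42 h at 37 °C in a candle jar, then freeze-thaw, harvest and scintillation counting. IC50 came from nonlinear regression of log dose-response, from at least three experiments.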

Plasmodium falciparum [3] = test: In vitro inhibitory concentration against chloroquine-resistant Plasmodium falciparum W2; type: functional, organism-based; summary of the method: as §2
Mus musculus [4] = test: In vivo antimalarial activity against Plasmodium berghei NK173 in mice (Mus musculus) by intraperitoneal route at a concentration of 35.5 uM/kg at day 11; type: functional; summary of the method: as §1
Mus musculus [5] = test: In vivo effective dose evaluated against Plasmodium berghei N by peroral administration in mice (Mus musculus); type: functional; conditions: po
Summary of the method: (§3)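 P. berghei N infection in mice, with drug given subcutaneously or orally, per the Peters protocol. Parasitemia was read on day 4 and expressed as percent reduction at 10 mg/kg. ED50 and ED90 in mg/kg were derived from the same test.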

Mus musculus [6] = test: In vivo effective dose was evaluated against Plasmodium berghei N by sub cutaneous administration in mice (Mus musculus); type: functional; summary of the method: as §3
Mus musculus [7] = test: In vivo effective dose was evaluated against Plasmodium berghei N by peroral administration in mice (Mus musculus); type: functional; conditions: po; summary of the method: as §3
Mus musculus [8] = test: In vivo effective dose evaluated against Plasmodium berghei N by subcutaneous administration in mice (Mus musculus); type: functional; conditions: sc; summary of the method: as §3
Mus musculus [9] = test: Percentage reduction of parasitaemia at day 4 at a concentration of 10 mg/kg by subcutaneous administration; type: functional; summary of the method: as §3
Mus musculus [10] = test: In vivo antimalarial activity against Plasmodium berghei NK 173 in mice (Mus musculus) by intraperitoneal route at a concentration of 35.5 uM/kg at day 10; type: functional; summary of the method: as §1
[11] = Plasma clearance following 10 mg/kg intravenous or 50 mg/kg oral dosing in rats; type: ADME, organism-based; conditions: rat, read-out: Activity
Summary of the method: (§4)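 Male Sprague-Dawley rats (280-320 g) were cannulated the day before, then fasted with free access to water, n = 2 per route. The iv dose was nominally 10 mg/kg, about 3 mg/mL in 10% ethanol/15 mM citrate-buffered 0.1 M Captisol, pH 3, infused over 5 min. The oral dose was nominally 50 mg/kg, given by gavage as a suspension in 0.5% HPMC, 0.5% benzyl alcohol and 0.4% Tween 80 in 0.9% NaCl. Carotid blood was sampled over 8 h, and plasma was quantified by HPLC/MS.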

[12] = Volume of distribution following 10 mg/kg intravenous or 50 mg/kg oral dosing in rats was determined; type: ADME, organism-based; conditions: rat, in vivo; read-out: Activity; summary of the method: as §4
[13] = Oral bioavailability in rat (dose 10 mg/kg i.v. and 50 mg/kg p.o.); type: ADME, organism-based; conditions: in vivo; summary of the method: as §4
[14] = Solubility in iv formulation was determined after incubation at 25 degree C
[15] = Solubility in oral formulation was determined after incubation at 25 degree C; type: physicochemical
[16] = Solubility in PBS AT pH 7.4 was determined after incubation at 25 degree C; type: physicochemical
Mus musculus [17] = test: Compound was evaluated for percentage reduction of parasitaemia at day 4 at a concentration of 10 mg/kg by peroral administration; type: functional; conditions: route oral; summary of the method: as §3
Mus musculus [18] = test: In vivo effective dose was evaluated against Plasmodium berghei N by subcutaneous administration in mice (Mus musculus); type: functional; conditions: sc; summary of the method: as §3
Mus musculus [19] = test: In vivo antimalarial activity against Plasmodium berghei NK 173 in mice (Mus musculus) by intraperitoneal route at a concentration of 35.5 uM/kg at day 12; type: functional; summary of the method: as §1
Mus musculus [20] = test: In vivo antimalarial activity against Plasmodium berghei NK 173 in mice (Mus musculus) by intraperitoneal route at a concentration of 35.5 uM/kg at day 5; type: functional; summary of the method: as §1
[21] = Log D value between octanol and PBS at pH7.4; type: physicochemical; conditions: pH 7.4
[22] = Partition coefficient between octanol and water (logP); type: physicochemical
[23] = pKa value was determined; type: physicochemical

## CC1=CO[C@@H]2OC3(C)CC[C@H]4[C@H](C)CC[C@@H]1[C@@]24OO3 (single isomer, unassigned) [ANHYDRODIHYDROARTEMISININ]
Mus musculus [1]
  Parasitemia: 18%
Plasmodium falciparum [2]
  IC50: 20 nM

## C[C@@H]1CC[C@H]2C(CC(C(=O)O)C(=O)O)=C(C(F)(F)F)O[C@@H]3O[C@]4(C)CC[C@@H]1[C@]32OO4
Plasmodium falciparum [3]
  IC50: > 1000 nM

## CC1=C(C(F)(F)F)O[C@@H]2OC3(C)CC[C@H]4[C@H](C)CC[C@@H]1[C@@]24OO3 (single isomer, unassigned)
Mus musculus [4]
  Parasitemia: 34%
Mus musculus [1]
  Parasitemia: 0%
Plasmodium falciparum [2]
  IC50: 6 nM

## C=CCOCC1=C(C(F)(F)F)O[C@@H]2OC3(C)CC[C@H]4[C@H](C)CC[C@@H]1[C@@]24OO3 (single isomer, unassigned)
Plasmodium falciparum [2]
  IC50: 6 nM

## C[C@@H]1CC[C@H]2C(COCCO)=C(C(F)(F)F)O[C@@H]3OC4(C)CC[C@@H]1[C@]32OO4 (single isomer, unassigned)
Mus musculus [1]
  Parasitemia: 2%
Plasmodium falciparum [2]
  IC50: 2.4 nM

## Cc1ccc(S(=O)(=O)NCC2=C(C(F)(F)F)O[C@@H]3OC4(C)CC[C@H]5[C@H](C)CC[C@@H]2[C@@]35OO4)cc1 (single isomer, unassigned)
Plasmodium falciparum [2]
  IC50: 19.1 nM

## C[C@H]1[C@H](OC(=O)CCC(=O)O)O[C@@H]2O[C@@]3(C)CC[C@H]4[C@H](C)CC[C@@H]1[C@@]24OO3 [ARTESUNATE]
Mus musculus [5]
  ED50: 5.4 mg/kg
Mus musculus [6]
  ED50: 2.8 mg/kg
Mus musculus [7]
  ED90: 15.3 mg/kg
Mus musculus [8]
  ED90: 10.5 mg/kg
Mus musculus [9]
  Reduction: 90%

## C[C@@H]1CC[C@H]2C(CNCCN)=C(C(F)(F)F)O[C@@H]3O[C@]4(C)CCC1[C@]32OO4 (stereo partly drawn)
Mus musculus [10]
  Parasitemia: 25%
Mus musculus [1]
  Parasitemia: 0%
Plasmodium falciparum [2]
  IC50: 1.2 nM

## C[C@@H]1CC[C@H]2C(CO)=C(C(F)(F)F)O[C@@H]3OC4(C)CCC1[C@]32OO4 (single isomer, unassigned)
Mus musculus [1]
  Parasitemia: 40%
Plasmodium falciparum [2]
  IC50: 7.5 nM

## C[C@@H]1CC[C@H]2C(COCC(O)CO)=C(C(F)(F)F)O[C@@H]3OC4(C)CCC1[C@]32OO4 (single isomer, unassigned)
Plasmodium falciparum [2]
  IC50: 3.7 nM

## COC(=O)C(C(=O)OC)C1=C(C(F)(F)F)O[C@@H]2OC3(C)CCC4[C@H](C)CC[C@@H]1[C@]42OO3 (single isomer, unassigned)
Plasmodium falciparum [3]
  IC50: > 1000 nM

## CO[C@H]1O[C@@H]2O[C@@]3(C)CC[C@H]4[C@H](C)CC[C@@H]([C@H]1C)[C@@]24OO3 [ARTEMETHER]
[11]
  clearance: 114 mL/min/kg
[12]
  Vd: 8.4 L/kg
[13]
  bioavailability: 1.4%
[14]
  solubility: 4700 µg/mL (≈ 15800 µM)
[15]
  solubility: 256 µg/mL (≈ 858 µM)
[16]
  solubility: 63.4 µg/mL (≈ 212 µM)
Mus musculus [4]
  Parasitemia: 32%
Mus musculus [1]
  Parasitemia: 0%
Plasmodium falciparum [2]
  IC50: 3.5 nM

## COCCOCC1=C(C(F)(F)F)O[C@@H]2OC3(C)CC[C@H]4[C@H](C)CC[C@@H]1[C@@]24OO3 (single isomer, unassigned)
Mus musculus [1]
  Parasitemia: 6%
Plasmodium falciparum [2]
  IC50: 2.7 nM

## C[C@@H]1CC[C@H]2C(CNS(C)(=O)=O)=C(C(F)(F)F)O[C@@H]3OC4(C)CC[C@@H]1[C@]32OO4 (single isomer, unassigned)
Plasmodium falciparum [2]
  IC50: 20 nM

## C[C@@H]1CC[C@H]2C(COCc3ccccc3)=C(C(F)(F)F)O[C@@H]3OC4(C)CC[C@@H]1[C@]32OO4 (single isomer, unassigned)
Plasmodium falciparum [3]
  IC50: 20 nM

## CCOCC1=C(C(F)(F)F)O[C@@H]2OC3(C)CC[C@H]4[C@H](C)CC[C@@H]1[C@@]24OO3 (single isomer, unassigned)
Mus musculus [6]
  ED50: < 10 mg/kg
Mus musculus [8]
  ED90: < 10 mg/kg
Mus musculus [17]
  Reduction: 15.6%
Mus musculus [9]
  Reduction: 100%
Mus musculus [4]
  Parasitemia: 30%
Mus musculus [1]
  Parasitemia: 0.4%
Plasmodium falciparum [3]
  IC50: 25 nM

## C[C@@H]1CC[C@H]2C(CN3CCOCC3)=C(C(F)(F)F)O[C@@H]3OC4(C)CCC1[C@]32OO4 (single isomer, unassigned)
Mus musculus [5]
  ED50: < 10 mg/kg
Mus musculus [18]
  ED50: < 10 mg/kg
Mus musculus [7]
  ED90: < 10 mg/kg
Mus musculus [8]
  ED90: < 10 mg/kg
Mus musculus [17]
  Reduction: 93.3%
Mus musculus [9]
  Reduction: 98.1%
Mus musculus [19]
  Parasitemia: 45%
Mus musculus [1]
  Parasitemia: 18%
Plasmodium falciparum [2]
  IC50: 3.1 nM

## CCNCC1=C(C(F)(F)F)O[C@@H]2O[C@]3(C)CCC4[C@H](C)CC[C@@H]1[C@]42OO3 (stereo partly drawn)
Mus musculus [5]
  ED50: < 10 mg/kg
Mus musculus [6]
  ED50: < 10 mg/kg
Mus musculus [7]
  ED90: < 10 mg/kg
Mus musculus [8]
  ED90: < 10 mg/kg
Mus musculus [17]
  Reduction: 96%
Mus musculus [9]
  Reduction: 98.1%
Mus musculus [4]
  Parasitemia: 66%
Mus musculus [20]
  Parasitemia: 5%
Plasmodium falciparum [3]
  IC50: 13.4 nM

## CNCC1=C(C(F)(F)F)O[C@@H]2OC3(C)CC[C@H]4[C@H](C)CC[C@@H]1[C@@]24OO3 (single isomer, unassigned)
Plasmodium falciparum [2]
  IC50: 9.2 nM

## CC(=O)OCC1=C(C(F)(F)F)O[C@@H]2OC3(C)CC[C@H]4[C@H](C)CC[C@@H]1[C@@]24OO3 (single isomer, unassigned)
Plasmodium falciparum [2]
  IC50: 1.7 nM

## C[C@@H]1CC[C@H]2C(CN3CCN(CCO)CC3)=C(C(F)(F)F)O[C@@H]3OC4(C)CC[C@@H]1[C@]32OO4 (single isomer, unassigned)
[11]
  clearance: 149 mL/min/kg
[12]
  Vd: 11.8 L/kg
[21]
  logD: 3.46
[13]
  bioavailability: 34.6%
[22]
  logP: 3.52
[23]
  pKa: 6.59
[14]
  solubility: > 3000 µg/mL
[15]
  solubility: 676 µg/mL (≈ 1460 µM)
[16]
  solubility: 234 µg/mL (≈ 507 µM)
Mus musculus [5]
  ED50: < 10 mg/kg
Mus musculus [6]
  ED50: < 10 mg/kg
Mus musculus [7]
  ED90: < 10 mg/kg
Mus musculus [8]
  ED90: < 10 mg/kg
Mus musculus [17]
  Reduction: 100%
Mus musculus [9]
  Reduction: 100%
Mus musculus [4]
  Parasitemia: 37%
Mus musculus [20]
  Parasitemia: 0.5%
Plasmodium falciparum [3]
  IC50: 15.2 nM

## C[C@@H]1CC[C@H]2C(CN=[N+]=[N-])=C(C(F)(F)F)O[C@@H]3OC4(C)CC[C@@H]1[C@]32OO4 (single isomer, unassigned)
Plasmodium falciparum [2]
  IC50: 10 nM

## C[C@@H]1CC[C@H]2C(CN)=C(C(F)(F)F)O[C@@H]3OC4(C)CC[C@@H]1[C@]32OO4 (single isomer, unassigned)
Mus musculus [1]
  Parasitemia: 0.7%
Plasmodium falciparum [2]
  IC50: 4.4 nM
